Reference: ChEMBL document CHEMBL4842326, “Design, synthesis and biological evaluation of 3, 4-disubstituted-imidazolidine-2, 5-dione derivatives as HDAC6 selective inhibitors” (Eur J Med Chem, 2021)

Tests used:
[1] = target: T1, Protein deacetylase HDAC6 (Homo sapiens, UniProt Q9UBN7); test: Inhibition of HDAC6 (unknown origin) using Ac-LeuGlyLy-s(Ac)-AMC as substrate preincubated for 10 mins followed by substrate addition and further incubated for 2 hrs by fluorescence microtiter plate reader assay
T1 sequence (Q9UBN7 whole entry): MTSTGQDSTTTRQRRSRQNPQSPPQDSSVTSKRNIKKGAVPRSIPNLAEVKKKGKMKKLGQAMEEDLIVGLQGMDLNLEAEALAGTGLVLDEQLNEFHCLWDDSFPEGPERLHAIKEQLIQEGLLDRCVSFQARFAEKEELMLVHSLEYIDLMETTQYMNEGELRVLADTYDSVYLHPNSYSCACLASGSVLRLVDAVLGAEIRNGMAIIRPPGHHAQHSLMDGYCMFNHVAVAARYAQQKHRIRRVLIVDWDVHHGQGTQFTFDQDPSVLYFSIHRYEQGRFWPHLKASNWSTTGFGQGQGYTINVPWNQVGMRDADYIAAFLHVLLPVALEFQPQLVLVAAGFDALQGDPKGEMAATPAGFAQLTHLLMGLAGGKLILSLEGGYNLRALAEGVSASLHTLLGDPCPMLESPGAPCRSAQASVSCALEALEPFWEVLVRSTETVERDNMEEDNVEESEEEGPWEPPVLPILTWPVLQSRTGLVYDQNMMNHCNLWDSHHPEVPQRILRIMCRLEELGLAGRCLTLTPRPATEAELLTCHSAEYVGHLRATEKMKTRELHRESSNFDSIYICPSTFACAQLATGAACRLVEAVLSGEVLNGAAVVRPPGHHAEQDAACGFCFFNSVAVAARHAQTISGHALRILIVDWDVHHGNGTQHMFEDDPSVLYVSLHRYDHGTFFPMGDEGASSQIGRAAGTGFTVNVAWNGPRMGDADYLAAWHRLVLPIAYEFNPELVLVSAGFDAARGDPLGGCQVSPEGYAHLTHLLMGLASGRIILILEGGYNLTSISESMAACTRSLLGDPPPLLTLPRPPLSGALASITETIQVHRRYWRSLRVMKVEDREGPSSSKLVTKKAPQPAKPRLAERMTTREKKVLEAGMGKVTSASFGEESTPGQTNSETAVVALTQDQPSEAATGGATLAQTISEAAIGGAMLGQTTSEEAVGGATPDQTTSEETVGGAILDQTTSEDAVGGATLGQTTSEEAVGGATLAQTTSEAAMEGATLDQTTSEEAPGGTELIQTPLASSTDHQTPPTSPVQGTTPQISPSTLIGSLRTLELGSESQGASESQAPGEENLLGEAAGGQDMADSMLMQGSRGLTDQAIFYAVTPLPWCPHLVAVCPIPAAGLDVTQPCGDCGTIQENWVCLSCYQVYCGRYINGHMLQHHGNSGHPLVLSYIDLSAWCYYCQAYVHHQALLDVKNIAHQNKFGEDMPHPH

Histone deacetylase 3 = Histone deacetylase 3 (Homo sapiens, UniProt O15379); test: Inhibition of HDAC3 (unknown origin)
Histone deacetylase 8 [2] = target: T2, Histone deacetylase 8 (Homo sapiens, UniProt Q9BY41); test: Inhibition of HDAC8 (unknown origin)
T2 sequence (Q9BY41 whole entry): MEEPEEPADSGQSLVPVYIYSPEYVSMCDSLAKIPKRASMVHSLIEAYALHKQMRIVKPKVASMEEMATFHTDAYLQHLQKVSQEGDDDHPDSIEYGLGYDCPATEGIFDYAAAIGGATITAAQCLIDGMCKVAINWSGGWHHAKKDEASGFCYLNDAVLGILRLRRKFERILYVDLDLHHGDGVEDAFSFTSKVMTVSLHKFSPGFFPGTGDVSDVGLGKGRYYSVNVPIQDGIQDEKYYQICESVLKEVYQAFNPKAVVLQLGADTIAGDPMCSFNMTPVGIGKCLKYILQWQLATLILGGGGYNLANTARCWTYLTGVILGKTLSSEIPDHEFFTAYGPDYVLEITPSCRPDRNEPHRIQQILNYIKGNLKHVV

Histone deacetylase 2 [3] = target: T3, Histone deacetylase 2 (Homo sapiens, UniProt Q92769); test: Inhibition of HDAC2 (unknown origin)
Histone deacetylase 1 [4] = target: T4, Histone deacetylase 1 (Homo sapiens, UniProt Q13547); test: Inhibition of HDAC1 (unknown origin)
Histone deacetylase 8 [5] = target: T2, Histone deacetylase 8; test: Inhibition of HDAC8 (unknown origin) using Ac-LeuGlyLys(tfa)-AMC as substrate preincubated for 10 mins followed by substrate addition and further incubated for incubated for 1 hrs by fluorescence microtiter plate reader assay
Histone deacetylase 1 [6] = target: T4, Histone deacetylase 1; test: Inhibition of HDAC1 (unknown origin) using Ac-LeuGlyLys(Ac)-AMC as substrate preincubated for 10 mins followed by substrate addition and further incubated for incubated for 1 hrs by fluorescence microtiter plate reader assay
Histone deacetylase 2 [7] = target: T3, Histone deacetylase 2
HL-60 [8] = test: Induction of apoptosis in human HL-60 cells assessed as early apoptotic cells at 3 uM after 48 hrs by Annexin V-FITC/propidium iodide staining based flow cytometric analysis (reference value: […]%); assay type: functional
HL-60 [9] = test: Induction of apoptosis in human HL-60 cells assessed as viable cells at 3 uM after 48 hrs by Annexin V-FITC/propidium iodide staining based flow cytometric analysis (reference value: 93.4%); assay type: functional; settings: read-out: Activity
In short: (§1)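 HL-60 cells (1 × 10^6/well) exposed 48 h to compound dilutions, collected, PBS-washed, resuspended in Annexin V-FITC binding buffer, stained with propidium iodide and Annexin V-FITC for 15 min, then analysed by flow cytometry.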

HEL = test: Antiproliferative activity against human HEL cells assessed as inhibition of cell proliferation after 48 hrs by MTT assay; assay type: functional, cell-based
In short: (§2)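 Leukemia/myeloma lines grown in RPMI1640 with 10% FBS at 37 °C, 5% CO2; seeded at 3500–4000 cells/well, cultured overnight, then exposed to serial dilutions for 48 h.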

Jurkat = test: Antiproliferative activity against human Jurkat cells assessed as inhibition of cell proliferation after 48 hrs by MTT assay; assay type: functional, cell-based; in short: as §2
HL-60 [10] = test: Induction of apoptosis in human HL-60 cells assessed as late apoptotic cells at 3 uM after 48 hrs by Annexin V-FITC/propidium iodide staining based flow cytometric analysis (reference value: 1.45%); assay type: functional; in short: as §1
HL-60 [11] = test: Antiproliferative activity against human HL-60 cells assessed as inhibition of cell proliferation after 48 hrs by MTT assay; assay type: functional, cell-based; settings: HL-60, 48 h; in short: as §2
HUVEC = test: Cytotoxicity against human HUVEC cells assessed as decrease in cell viability after 48 hrs by MTT assay; assay type: cell-based
In short: (§3)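 Normal cells: HUVECs in RPMI1640 with 10% FBS plus 0.1% heparin, GEC-1 in RPMI1640 with 10% FBS. Seeded 8 h, then treated with serial dilutions for 48 h; 0.5% MTT for 4 h, supernatant removed, DMSO added, absorbance read at 570 nm.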

[12] = Cytotoxicity against human GEC1 cells assessed as decrease in cell viability after 48 hrs by MTT assay; assay type: cell-based; settings: GEC1, 48 h; in short: as §3
NCI-H929 = test: Antiproliferative activity against human NCI-H929 cells assessed as inhibition of cell proliferation after 48 hrs by MTT assay; assay type: functional, cell-based; settings: NCI-H929, 48 h; in short: as §2
KG-1 = test: Antiproliferative activity against human KG-1 cells assessed as inhibition of cell proliferation after 48 hrs by MTT assay; assay type: functional, cell-based; settings: KG-1, 48 h; in short: as §2
Homo sapiens [13] = species on record: Homo sapiens; test: Selectivity ratio of IC50 for HDAC2 (unknown origin) to IC50 for HDAC6 (unknown origin)
Homo sapiens [14] = species on record: Homo sapiens; test: Selectivity ratio of IC50 for HDAC1 (unknown origin) to IC50 for HDAC6 (unknown origin)
Homo sapiens [15] = species on record: Homo sapiens; test: Selectivity ratio of IC50 for HDAC8 (unknown origin) to IC50 for HDAC6 (unknown origin)

T4 sequence (Q13547 whole entry): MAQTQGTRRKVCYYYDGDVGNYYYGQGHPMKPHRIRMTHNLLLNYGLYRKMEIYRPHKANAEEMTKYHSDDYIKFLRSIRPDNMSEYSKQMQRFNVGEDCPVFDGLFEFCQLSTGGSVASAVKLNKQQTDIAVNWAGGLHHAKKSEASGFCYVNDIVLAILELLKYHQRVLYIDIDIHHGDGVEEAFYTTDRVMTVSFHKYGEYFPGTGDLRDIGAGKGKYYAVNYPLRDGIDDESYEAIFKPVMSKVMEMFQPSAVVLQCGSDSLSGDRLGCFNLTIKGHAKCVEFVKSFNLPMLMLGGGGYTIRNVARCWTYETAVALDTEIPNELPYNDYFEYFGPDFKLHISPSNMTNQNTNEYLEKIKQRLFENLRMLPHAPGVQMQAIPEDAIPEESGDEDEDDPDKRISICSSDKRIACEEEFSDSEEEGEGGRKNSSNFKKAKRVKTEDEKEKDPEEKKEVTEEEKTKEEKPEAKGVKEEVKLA
T3 sequence (Q92769 whole entry): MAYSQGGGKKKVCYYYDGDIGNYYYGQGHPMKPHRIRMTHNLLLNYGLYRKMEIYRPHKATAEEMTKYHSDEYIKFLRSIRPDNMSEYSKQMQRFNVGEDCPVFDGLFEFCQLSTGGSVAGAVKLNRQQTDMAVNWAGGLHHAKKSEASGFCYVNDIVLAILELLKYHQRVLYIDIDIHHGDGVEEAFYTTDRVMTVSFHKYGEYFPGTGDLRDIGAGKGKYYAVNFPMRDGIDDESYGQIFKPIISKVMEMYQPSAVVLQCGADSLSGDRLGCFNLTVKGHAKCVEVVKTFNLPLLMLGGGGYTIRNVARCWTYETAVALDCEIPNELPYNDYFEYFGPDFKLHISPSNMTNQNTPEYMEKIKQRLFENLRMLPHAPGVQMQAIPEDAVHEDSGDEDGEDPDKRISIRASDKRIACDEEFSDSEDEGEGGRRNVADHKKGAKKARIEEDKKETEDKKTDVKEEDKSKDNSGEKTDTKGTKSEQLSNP
Chain of Histone deacetylase 3 (O15379 whole entry): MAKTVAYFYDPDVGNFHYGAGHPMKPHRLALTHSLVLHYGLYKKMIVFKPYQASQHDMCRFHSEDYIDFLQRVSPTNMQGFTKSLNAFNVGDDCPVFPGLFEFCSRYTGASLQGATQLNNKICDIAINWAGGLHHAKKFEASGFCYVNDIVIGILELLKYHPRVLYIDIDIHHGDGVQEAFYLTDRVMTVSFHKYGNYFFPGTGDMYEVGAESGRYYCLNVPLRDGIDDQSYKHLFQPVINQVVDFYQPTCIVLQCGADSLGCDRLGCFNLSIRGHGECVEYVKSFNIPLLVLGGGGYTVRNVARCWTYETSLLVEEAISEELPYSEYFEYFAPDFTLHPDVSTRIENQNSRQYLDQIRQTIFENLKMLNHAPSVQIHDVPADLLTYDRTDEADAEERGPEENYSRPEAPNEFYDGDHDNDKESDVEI

Row | SMILES | IC50 [1] | other results
1 | CC1(c2ccccc2)NC(=O)N(Cc2ccc(C(=O)NO)cc2)C1=O (racemic) | 74.9 nM | –
2 | O=C(NO)c1ccc(CN2C(=O)NC(Cc3cccc4ccccc34)(c3ccccc3)C2=O)cc1 (racemic) | 91.9 nM | –
3 | CCCN1CC(=O)N(Cc2ccc(C(=O)NO)cc2)C1=O | 53.4 nM | –
4 | COc1ccc(CC2(c3ccccc3)NC(=O)N(Cc3ccc(C(=O)NO)cc3)C2=O)cc1 (racemic) | 72.4 nM | –
5 | CN1C(=O)N(Cc2ccc(C(=O)NO)cc2)C(=O)C1Cc1ccccc1 (racemic) | 108 nM | –
6 | CCCN1C(=O)N(Cc2ccc(C(=O)NO)cc2)C(=O)C1Cc1ccccc1 (racemic) | 56.9 nM | –
7 | O=C(NO)c1ccc(CN2C(=O)CN(CCc3ccccc3)C2=O)cc1 | 21.7 nM | –
8 | O=C(NO)c1ccc(CN2C(=O)NC(CCc3ccccc3)(c3ccccc3)C2=O)cc1 (racemic) | 24.7 nM | –
9 | CCCN1C(=O)N(Cc2ccc(C(=O)NO)cc2)C(=O)C1CC(C)C (racemic) | 174 nM | –
10 | O=C(NO)c1ccc(CN2C(=O)C(Cc3ccccc3)N(Cc3ccc4ccccc4c3)C2=O)cc1 (racemic) | 25.1 nM | –
11 | CC(C)(C)OC(=O)Nc1ccc(-c2cc(NC(=O)CCCCCCC(=O)NO)no2)cc1 | – | IC50 (Histone deacetylase 3): 0.42 nM; IC50 (Histone deacetylase 8 [2]): 6850 nM; IC50 (Histone deacetylase 2 [3]): 252 nM; IC50 (Histone deacetylase 1 [4]): 271 nM
12 | O=C(NO)c1ccc(CN2C(=O)C(Cc3ccccc3)N(Cc3ccccn3)C2=O)cc1 (racemic) | 4.8 nM | IC50 (Histone deacetylase 8 [5]): 7830 nM; IC50 (Histone deacetylase 1 [6]): 3420 nM; IC50 (Histone deacetylase 2 [7]): 5080 nM
13 | CN1CC(=O)N(Cc2ccc(C(=O)NO)cc2)C1=O | 119 nM | –
14 | CC(C)(C)c1ccc(CC2(c3ccccc3)NC(=O)N(Cc3ccc(C(=O)NO)cc3)C2=O)cc1 (racemic) | 115 nM | –
15 | O=C(NO)c1ccc(CN2C(=O)NC(Cc3ccc4ccccc4c3)(c3ccccc3)C2=O)cc1 (racemic) | 74.6 nM | –
16 | Cc1ccc(CC2(c3ccccc3)NC(=O)N(Cc3ccc(C(=O)NO)cc3)C2=O)cc1 (racemic) | 82.4 nM | –
17 | O=C(NO)c1ccc(CN2C(=O)C(Cc3ccccc3)N(CCc3ccccc3)C2=O)cc1 (racemic) | 20.2 nM | –
18 | COc1ccc(CN2C(=O)N(Cc3ccc(C(=O)NO)cc3)C(=O)C2Cc2ccccc2)cc1 (racemic) | 102 nM | –

Row | SMILES | IC50 [1] | other results
19 | CC(C)(C)c1ccc(CN2CC(=O)N(Cc3ccc(C(=O)NO)cc3)C2=O)cc1 | 40.7 nM | –
20 | COc1ccc(CN2CC(=O)N(Cc3ccc(C(=O)NO)cc3)C2=O)cc1 | 28.2 nM | –
21 | CC(C)CC1C(=O)N(Cc2ccc(C(=O)NO)cc2)C(=O)N1C (racemic) | 251 nM | –
22 | O=C(NO)c1ccc(CN2C(=O)C(Cc3ccccc3)N(Cc3ccccc3)C2=O)cc1 (racemic) | 21.3 nM | –
23 | Cc1ccc(CN2CC(=O)N(Cc3ccc(C(=O)NO)cc3)C2=O)cc1 | 17.6 nM | –
24 | CN1CCc2c(c3ccccc3n2Cc2ccc(C(=O)NO)cc2)C1 [TUBASTATIN A] | – | Activity (HL-60 [8]): 6.12%; viability at 3 µM (HL-60 [9]): 87.6%; IC50 (HEL): 8090 nM; IC50 (Jurkat): 14600 nM; Activity (HL-60 [10]): 6.24%; IC50 (HL-60 [11]): 4090 nM; IC50 (HUVEC): 69200 nM; IC50 [12]: 48600 nM; IC50 (NCI-H929): 15400 nM; IC50 (KG-1): 8820 nM
25 | Cc1ccc(CN2C(=O)N(Cc3ccc(C(=O)NO)cc3)C(=O)C2Cc2ccccc2)cc1 (racemic) | 37.8 nM | –
26 | O=C(NO)c1ccc(CN2C(=O)C(Cc3ccccc3)N(Cc3cccc4ccccc34)C2=O)cc1 (racemic) | 28.8 nM | –
27 | O=C(NO)c1ccc(CN2C(=O)C(Cc3ccccc3)N(Cc3ccncc3)C2=O)cc1 (racemic) | 13.9 nM | –
28 | CC(C)(C)c1ccc(CN2C(=O)N(Cc3ccc(C(=O)NO)cc3)C(=O)C2Cc2ccccc2)cc1 (racemic) | 139 nM | –
29 | O=C(NO)c1ccc(CN2C(=O)NC(Cc3ccc(Cl)cc3)(c3ccccc3)C2=O)cc1 (racemic) | 54 nM | –
30 | O=C(NO)c1ccc(CN2C(=O)C(Cc3ccccc3)N(Cc3ccc(Cl)cc3)C2=O)cc1 (racemic) | 6 nM | IC50 (Histone deacetylase 8 [5]): 3990 nM; Ratio IC50 (Homo sapiens [13]): 1380; Ratio IC50 (Homo sapiens [14]): 1360; IC50 (Histone deacetylase 1 [6]): 8180 nM; Ratio IC50 (Homo sapiens [15]): 664; IC50 (Histone deacetylase 2 [7]): 8260 nM
31 | O=C(NO)c1ccc(CN2C(=O)CN(Cc3ccc(Cl)cc3)C2=O)cc1 | 8.3 nM | IC50 (Histone deacetylase 8 [5]): 994 nM; IC50 (Histone deacetylase 1 [6]): 863 nM; IC50 (Histone deacetylase 2 [7]): 1080 nM
32 | O=C(NO)c1ccc(CN2C(=O)CN(Cc3ccccc3)C2=O)cc1 | 12.5 nM | –
33 | CCCC1(c2ccccc2)NC(=O)N(Cc2ccc(C(=O)NO)cc2)C1=O (racemic) | 50.9 nM | –
34 | O=C(NO)c1ccc(CN2C(=O)CN(Cc3ccc4ccccc4c3)C2=O)cc1 | 13.1 nM | –
35 | CC(C)CC1C(=O)N(Cc2ccc(C(=O)NO)cc2)C(=O)N1Cc1ccccc1 (racemic) | 129 nM | –
36 | O=C(NO)c1ccc(CN2C(=O)NC(Cc3ccccc3)(c3ccccc3)C2=O)cc1 (racemic) | 71.9 nM | –
